# DSG3 Ab inh: human desmoglein-3 autoantibody binding inhibition. P32926. DSG3-coupled beads, scFv-anti-DSG3-GFP binding, flow cytometry; stronger effect = lower value. 310,000 tested, 0.48% active. binding (percent of control), % at 10 µM;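 active = binding more than 3 SD below its plate's average and above zero; inconclusive = below that plate limit but binding exactly zero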;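 also: hits lower antibody fragment binding to DSG3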
# SUMO1 PPI mod: modulators of human SUMO1-mediated protein-protein interactions. SUMO1 binding to a labelled peptide, TR-FRET, 1 h. 360,000 tested, 0.33% active. inhibition, % at 20 µM. P63165; in the data active = inhibition above about 37%
# MBD2 DNA inh: blocks human MBD2 binding to methylated DNA; inhibition, % at 4.4 µM; 370,000 tested, 0.31% active; AID 686964; TR-FRET, MBD2 binding to methylated oligonucleotide; Q9UBB5; in the data active = inhibition above about 13%
# UHRF1 binding: blocks human UHRF1 binding to methylated DNA; Q96T88; UHRF1 binding to methylated oligo, TR-FRET; inhibition, % at 4.4 µM; 370,000 tested, 0.75% active; in the data active = inhibition above about 21%;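 also: UHRF1 SRA domain binding a hemimethylated CpG hairpin DNA probe; 0% = median of test compound wells and 100% = reference inhibitor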
# Target sequence (Q96T88 whole entry, looked up, the tested form may be a part): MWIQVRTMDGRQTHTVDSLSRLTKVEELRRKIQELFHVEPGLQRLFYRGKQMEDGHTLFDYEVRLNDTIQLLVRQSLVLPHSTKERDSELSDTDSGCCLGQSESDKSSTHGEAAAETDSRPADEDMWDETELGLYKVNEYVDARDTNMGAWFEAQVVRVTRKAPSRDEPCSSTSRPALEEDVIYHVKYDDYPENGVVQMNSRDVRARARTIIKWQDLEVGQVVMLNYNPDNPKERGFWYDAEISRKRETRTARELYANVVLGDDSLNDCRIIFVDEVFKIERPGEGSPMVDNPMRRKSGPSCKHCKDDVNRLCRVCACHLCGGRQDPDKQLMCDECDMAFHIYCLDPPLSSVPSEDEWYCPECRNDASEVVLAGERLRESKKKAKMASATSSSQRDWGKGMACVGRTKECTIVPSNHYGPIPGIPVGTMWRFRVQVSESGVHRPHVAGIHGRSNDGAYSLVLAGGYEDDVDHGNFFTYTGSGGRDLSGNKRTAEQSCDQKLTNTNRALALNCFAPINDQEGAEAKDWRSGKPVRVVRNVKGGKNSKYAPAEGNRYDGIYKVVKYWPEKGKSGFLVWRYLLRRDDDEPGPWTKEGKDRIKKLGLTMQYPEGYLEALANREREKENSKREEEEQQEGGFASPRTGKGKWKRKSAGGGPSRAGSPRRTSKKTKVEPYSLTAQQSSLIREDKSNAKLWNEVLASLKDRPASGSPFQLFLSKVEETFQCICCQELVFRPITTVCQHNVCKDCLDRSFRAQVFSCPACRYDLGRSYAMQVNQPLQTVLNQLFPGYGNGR
# DNMT1 inh: inhibitors of human DNMT1; DNMT1 molecular beacon, Hinp1I cleavage, fluorescence; inhibition (reported as % activation of signal), % at 10 µM; 360,000 tested, 0.83% active; in the data active = inhibition above about 50%
# NS3 helicase inh: blocks Hepatitis C virus NS3 helicase unwinding. 290,000 tested, 0.56% active. NS3 helicase DNA unwinding, Cy5 molecular beacon fluorescence. AID 1800. inhibition, % at 10.9 µM;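 active = inhibition above the mean of all tested compounds plus 3 SD, set per campaign, cut at about 35% in these data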;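 also: 0% = DMSO wells and 100% = thioflavine S control wells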
#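 Control set: DMSO versus 110 µM thioflavine S; Material: NS3 helicase fragment of HCV; Measured by: Cy5 fluorescence at 0 and 60 min, beacon hairpin quenching; Read-out basis: percent inhibition from t60/t0 fluorescence ratio; Times: reaction time 60 min, 25 °C; Repeats: single replicate; Compound dosing: single dose, 10.9 µM nominal final, DMSO 0.8% final.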
# * marks the source's active call; other numbers are inactive results; u = inconclusive; x = not tested or not shown; + = active, no number. Sampled rows, rich in hits. Any-hit rate of the full collection: about 2.5%.
SMILES,DSG3 Ab inh,SUMO1 PPI mod,MBD2 DNA inh,UHRF1 binding,DNMT1 inh,NS3 helicase inh
Cc1cc(C)n(CCCNC(=O)CCNS(=O)(=O)c2ccccc2C(F)(F)F)n1,95,1,-1,24*,1,-3
CCC1(C)Cc2c(sc3c2c(=O)n(C)c2nnc(SCCc4ccccc4)n32)CO1 (stereo not given),96,3,-1,2,2,3
C#CCOCCOCCOCCNc1nc(N2CCN(C(=O)CCCCCCCCCCNC(=O)[C@H]([C@@H](C)CC)n3cc(CCCCCN)nn3)CC2)nc(N2CCN(C(=O)CCCCCCCCCCNC(=O)[C@H]([C@@H](C)CC)n3cc(CCCCN=C(N)N)nn3)CC2)n1,160,79*,x,x,-130,x
CC(=O)c1cccc(NC(=O)C2CCCN2S(=O)(=O)c2ccccc2C(F)(F)F)c1 (stereo not given),69*,-24,7,3,1,x
O=C(NCCCn1ccnc1)c1cccc(S(=O)(=O)NCc2ccccc2)c1,103,-2,2,3,0,-5
CCOc1cc(C(=O)NC)cc(Br)c1OCc1ccccc1,x,0,-7,48*,2,-5
CCC(COC)Oc1cc(NCc2ccccc2)c2ncn(C(C)C)c2c1 (stereo not given),114,-1,-13,4,54*,x
CC(=O)Nc1ccc(-c2cc(N)n(-c3ccccc3)n2)cc1,98,-3,-1,-6,-18,19
COn1c(=O)c(-c2ccc(C)cc2)[n+]([O-])c2ccccc21,89,-28,2,-5,-3,14
COc1ccccc1CN(C)C(=O)CSCC(=O)Nc1ccccc1F,x,5,0,7,3,x
COCCn1c(CCC(=O)O)ccc1-c1cccs1,108,-4,0,0,1,8
CC1(C)SC(=S)N(Cc2ccc3c(c2)OCO3)C1N(O)C(=O)NC1CCCCC1 (stereo not given),109,-1,-2,2,5,-7
C[C@@H]1CN([C@H](C)CO)S(=O)(=O)c2ccc(Br)cc2O[C@@H]1CN(C)Cc1ccc(-c2ccccc2)cc1,107,5,13,21*,-16,x
COC(=O)c1ccc2nc(-c3ccc(F)cc3)c(Cc3ccsc3)n2c1,x,0,6,24*,6,x
CCC(CO)Oc1cc(NC(=O)c2ccc(N)cc2)c2ncn(C(C)C)c2c1 (stereo not given),98,102*,6,18,-7,x
CCN1CCN(C(c2cccs2)C(C)NC(=O)NC2CCCCC2)CC1 (stereo not given),99,5,-5,-1,4,2
CCC(C)N(C(=O)COC(=O)CNC(=O)c1sc2ccccc2c1Cl)C1CCS(=O)(=O)C1 (stereo not given),104,-5,4,21*,-1,16
Cc1ccc(/C=N/NC(=O)Cc2ccc(O)cc2)s1,x,-23,0,-5,8,-3
CC(C)COc1ccc(C(=O)N2C(=O)c3ccc(N)cc3C2=O)cc1,39*,-6,5,1,35,7
CCCc1cc(=O)oc2cc(OCC(=O)Nc3ccccn3)ccc12,x,19,-10,-3,1,-6
Cc1ccc(OCCNC(=O)c2ccccc2N)cc1,46*,17,1,1,0,4
COc1ccccc1-n1c(SCC(=O)NC(C)(C)C)nc(O)c(Cc2ccccc2)c1=O,94,-1,6,22*,4,-11
O=C(Nc1ccccc1)c1ccc(S(=O)(=O)N2CCCC2)cc1,96,1,-1,-1,5,1
CCOc1cc(/C=N/NC(=O)c2cccnc2)ccc1OCC(=O)N(C)C,78*,-8,0,1,0,-1
COc1cccc2c1C(=O)c1c(O)c3c(c(O)c1C2=O)C[C@@](O)(C(=O)CO)C[C@@H]3OC1CC(N)C(O)C(C)O1 (stereo not given in full),82,92*,112*,95*,-202,x
SMILES,DSG3 Ab inh,SUMO1 PPI mod,MBD2 DNA inh,UHRF1 binding,DNMT1 inh,NS3 helicase inh
C#CCOCCOCCOCCNc1nc(N2CCN(C(=O)[C@H](CCCCN)n3cc(CN)nn3)CC2)nc(N2CCN(C(=O)[C@H](CCCCN)n3cc([C@@H](N)[C@H](C)CC)nn3)CC2)n1,111,-190,-3,12,-181,x
CCOc1ccc(S(=O)(=O)N2CCN(C(=O)c3ccc(C)c(S(=O)(=O)N4CCOCC4)c3)CC2)cc1,97,1,-6,-2,1,x
O=C(NN=Cc1ccc([N+](=O)[O-])cc1)c1ccncc1,100,-33,-2,0,1,x
O=C(CCCN1C(=O)c2cccc3cccc(c23)C1=O)Nc1nccs1,106,50*,2,2,0,8
CCCOC(=O)CSc1nc(N)c(C#N)c(CC)c1C#N,13*,-6,-3,3,6,-5
Nc1ccc2cccc(O)c2c1,64*,17,-7,-4,49,x
COc1ccc(S(=O)(=O)N2CCSC2c2ccccc2)cc1 (stereo not given),100,1,2,69*,-5,3
COc1ccc(-c2ccnc3[nH]n(-c4ccccc4)c(=O)c23)cc1,87*,-6,-2,-4,1,8
COc1ccc(C2N3CC4(C)CN2CC(C)(C3)C4=O)cc1OC (stereo not given),95,-3,-1,0,0,0
c1ccc2c(Nc3nc(-c4ccncc4)nc4ccccc34)cccc2c1,102,5,-2,10,-10,5
CN1CCN(c2nc(-c3ccc(C(C)(C)C)cc3)nc3ccccc23)CC1,115,-1,9,22*,9,-51
CN(C)c1ccccc1-c1cc(NC=O)c2ncc(-c3cccc(C(F)(F)F)c3)n2c1,x,-1,42*,14,+,x
O=C(Cc1ccccc1)Nc1c2c(nn1-c1cccc(Cl)c1)CS(=O)(=O)C2,86*,-2,9,14,2,2
Cc1[nH]c2ccccc2c1C1=CC(=O)C=CC1=O,65*,3,-3,-2,-17,x
c1cc(N2CCOCC2)ccc1-c1ccc2nncn2c1,x,-38,0,-4,8,x
Cc1ccccc1Nc1nc(N)nc(COC(=O)C(NC(=O)c2ccco2)C(C)C)n1 (stereo not given),99,4,4,6,0,3
Cc1cc(S(=O)(=O)N2CCCC2C(=O)N2CCOCC2)c(C)cc1Cl (stereo not given),97,-5,0,0,1,0
O=C(Cn1cnc2c(cnn2-c2ccc(F)cc2)c1=O)N1CCN(c2ccccc2)CC1,120,1,-1,-1,-1,-6
CCOc1ccc(N(CC(=O)NCc2ccc(Cl)cc2)S(=O)(=O)c2ccccc2)cc1,-57*,3,2,9,1,-15
CCOc1ccccc1N(CC(=O)NC1CCCCC1)C(=O)CCC(=O)Nc1cc(C)ccn1,120,-2,-4,-3,1,-6
Cc1cc(NC(=O)CSc2nc(-c3ccccc3Cl)nc3c2c(=O)n(C)c(=O)n3C)no1,123,-3,7,23*,5,-10
N#C/C(=C\c1ccc(/C=C(/C#N)c2nn(CCO)c(N)c2C#N)cc1)c1nn(CCO)c(N)c1C#N,86*,60*,-4,0,4,16

# Screens from PubChem BioAssay.
